Experimental data collected from several papers.
Compare with care: the assays were run in different laboratories.
Target: Serine/threonine-protein kinase Nek11 (NEK11, Homo sapiens, UniProt Q8NG66)
Residues used in one study (Q8NG66 1-645): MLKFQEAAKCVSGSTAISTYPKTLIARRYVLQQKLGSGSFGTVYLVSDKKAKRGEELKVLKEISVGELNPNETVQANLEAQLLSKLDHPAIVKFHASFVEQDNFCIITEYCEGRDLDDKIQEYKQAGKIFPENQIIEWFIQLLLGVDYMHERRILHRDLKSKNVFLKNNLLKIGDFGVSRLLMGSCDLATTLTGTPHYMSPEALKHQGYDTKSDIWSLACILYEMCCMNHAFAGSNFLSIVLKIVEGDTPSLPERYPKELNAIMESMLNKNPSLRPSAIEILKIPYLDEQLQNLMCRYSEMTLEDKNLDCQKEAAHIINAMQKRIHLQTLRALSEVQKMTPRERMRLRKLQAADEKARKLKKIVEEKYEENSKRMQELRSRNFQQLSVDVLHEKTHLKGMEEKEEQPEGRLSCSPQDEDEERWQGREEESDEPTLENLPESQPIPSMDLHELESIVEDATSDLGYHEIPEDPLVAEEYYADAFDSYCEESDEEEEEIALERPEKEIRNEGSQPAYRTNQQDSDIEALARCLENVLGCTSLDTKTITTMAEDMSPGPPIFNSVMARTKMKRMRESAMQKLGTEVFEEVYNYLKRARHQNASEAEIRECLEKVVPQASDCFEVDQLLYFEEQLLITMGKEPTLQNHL

Compound | read-out | action | method | concentration | endpoint | result
C#Cc1cccc(Nc2ncnc3cc(OCCOC)c(OCCOC)cc23)c1 | cell-free assay | – | – | 0.5 µM | remaining signal | 114%
CCN(CC)CCNC(=O)c1c(C)[nH]c(/C=C2\C(=O)Nc3ccc(F)cc32)c1C | enzyme activity | inhibitor | – | 10 µM | inhibition | 46%
Clc1ccc(Nc2nnc(Cc3ccncc3)c3ccccc23)cc1 | cell-free assay | – | – | 0.5 µM | remaining signal | 87%
O=C(Nc1cnn(-c2csc(C(=O)NC3COC3)c2)c1)Nc1ccccc1Cl | enzyme activity | inhibitor | – | 5 µM | remaining activity | 145%
Cc1cnc(NC2CCOCC2)nc1-n1cnc(C(=O)NC(CN)c2cc(F)cc(Cl)c2)c1 (centres unmarked) | enzyme activity | inhibitor | radiometric | 1 µM | remaining activity | 81%
CCN(CC)c1ccc(C2=NNC(=O)CC2C)cc1[N+](=O)[O-] (centres unmarked) | enzyme activity | inhibitor | – | 10 µM | remaining activity | 114%
Cc1ccc(C(=O)Nc2ccc(CN3CCN(C)CC3)c(C(F)(F)F)c2)cc1C#Cc1cnc2cccnn12 | enzyme activity | inhibitor | – | 23.5 nM | remaining activity | 83%
Nc1ncnc2occ(-c3ccc(NC(=O)Nc4cc(C(F)(F)F)ccc4F)cc3)c12 | cell-free assay | inhibitor | – | 20 µM | remaining signal | 9.3%
CC1=C(C#N)C(c2ccc3c(c2)c(NC(=O)c2ccccc2C)nn3C)C(C#N)=C(C)N1 | cell-free assay | – | competition with immobilised ligand | 1 µM | remaining binding | 96%
CNC(=O)c1cc(Oc2ccc(NC(=O)Nc3ccc(Cl)c(C(F)(F)F)c3)cc2)ccn1 | enzyme activity | inhibitor | – | 10 µM | inhibition | 28%
CN1CCN(c2cnc3c(C4CCN(C(=O)c5ccc(OC(F)(F)F)cc5N)CC4)ncnc3c2)CC1 | cell-free assay | – | competition with immobilised ligand | 1 µM | remaining binding | 100%
O=C1Nc2ccc(Cl)cc2C1=Cc1cc(Cl)c(O)c(Cl)c1 | cell-free assay | – | – | 0.5 µM | remaining signal | 104%
C[C@H](c1cccc(C#N)c1)n1cc(Cl)cc(C(N)=O)c1=N | cell-free assay | – | competition with immobilised ligand | 1 µM | remaining binding | 100%
Oc1cccc(-c2nc(N3CCOCC3)c3oc4ncccc4c3n2)c1 | cell-free assay | – | – | 0.5 µM | remaining signal | 109%
Cc1c(NC(=O)c2cc(C(N)=O)nc3cc(F)ccc23)c(C(F)(F)F)nn1Cc1ccc(C#N)cc1 | cell-free assay | – | competition with immobilised ligand | 1 µM | remaining binding | 100%
Cc1ccc(Nc2nccc(N(C)c3ccc4c(C)n(C)nc4c3)n2)cc1S(N)(=O)=O | enzyme activity | inhibitor | – | 0.3 µM | inhibition | -9%
CCC(=O)N[C@H]1CC[C@@H](C(=O)N(C)c2ccc(-c3nc4ccccc4o3)cc2)C1 | cell-free assay | – | competition with immobilised ligand | 1 µM | remaining binding | 86%
CC(C)(C)c1nc2c(s1)c1nc(N)ncc1c1ccc(NS(=O)(=O)c3c(F)cccc3F)c(F)c12 | enzyme activity | inhibitor | radiometric | 1 µM | remaining activity | 60%
O=C(O)[C@H]1[C@H](Cn2nnc3ccccc3c2=O)CC[C@@H]1C(=O)c1ccc(OCCC2CCOCC2)cc1 | cell-free assay | – | competition with immobilised ligand | 1 µM | remaining binding | 100%
CC(C)(O)[C@H]1CC[C@H](Nc2ccc3ncc(-c4cccc(C(F)(F)F)c4)n3n2)CC1 | enzyme activity | inhibitor | – | 1 µM | remaining activity | 120%
